Entries after “also recorded” stand apart in the source; their conditions may differ.
Experiments:
[1] = tested on: mammalian target of rapamycin (mTOR); conditions: cited from earlier work
[2] = tested on: class III PI3K; conditions: cited from earlier work
[3] = Plasma pharmacokinetics, LC/MS/MS, non-compartmental analysis; type: in vivo, human; conditions: for AUC(0-t) / Cmax / half-life: human, plasma, po
[4] = Phase I dose escalation: MTD, DLTs and toxicities; type: in vivo, human
Summary of the method: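 Open-label, four-centre, 3+3 escalation in metastatic solid-tumour patients. Test compound taken orally from 2 mg, QD (2–96 mg) then BID (48–72 mg), in continuous 4-week cycles after a single-dose run-in with 5–7 day washout. Toxicities graded by CTCAE v4.03. DLTs assessed over run-in plus first cycle. MTD: highest level with ≤1 of 6 patients showing DLT. Descriptive statistics.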

In the case of `CS(=O)(=O)N1CCc2c(-c3cnc(N)nc3)nc(N3CCOCC3)nc21` [CH5132799], the “Inhibitory activity against mTOR” value [1] is given as “no inhibitory activity”, the “Inhibitory activity against class III PI3K” value [2] is given as “no inhibitory activity” and the Accumulation ratio ([3]; 2mg (QD), AUC0-24h repeat dose / single dose, mean, n=3) is given as 0.912(3). The Accumulation ratio ([3]; 4 mg (QD), AUC0-24h repeat dose / single dose, mean, n=3) was 1.54(3), the Accumulation ratio ([3]; 8 mg (QD), AUC0-24h repeat dose / single dose, mean, n=2) was 1.22(2) and the Accumulation ratio ([3]; 16 mg (QD), AUC0-24h repeat dose / single dose, n=1) was 0.972(1). For the same molecule, the Accumulation ratio ([3]; 32 mg (QD), AUC0-24h repeat dose / single dose, mean, n=2) was 1.57(2), the Accumulation ratio ([3]; 48 mg (BID), AUC0-12h repeat dose / single dose, mean, n=2) was 1.10(2) and the Accumulation ratio ([3]; 56 mg (BID), AUC0-12h repeat dose / single dose, mean, n=2) was 1.72(2). The Accumulation ratio ([3]; 56 mg (QD), AUC0-24h repeat dose / single dose, mean, n=3) was 1.07(3), the Accumulation ratio ([3]; 72 mg (BID), AUC0-12h repeat dose / single dose, n=1) was 2.25(1) and the Accumulation ratio ([3]; 96 mg (QD), AUC0-24h repeat dose / single dose, mean, n=3) was 0.640(3). The “AUC at doses above the dose-proportional range” value ([3]; doses above 56 mg QD) was “no further increase in AUC; also recorded: no significant increments in AUC”, the AUC(0-t) ([3]; 2 mg, AUC0-24h, 2mg (QD), repeat dose, mean, n=3) was 48.8 ng·h/mL and the AUC(0-t) ([3]; 2 mg, AUClast, 2mg (QD), single dose, mean, n=3, AUClast = AUC0-72h) was 53 ng·h/mL. For the same molecule, the Cmax ([3]; 2 mg, 2mg (QD), repeat dose, mean, n=3) was 9.92 ng/mL, the Cmax ([3]; 2 mg, 2mg (QD), single dose, mean, n=3) was 10 ng/mL and the half-life ([3]; 2 mg, t1/2, 2mg (QD), single dose, mean, n=3) was 7.52 h. For the same molecule, the AUC(0-t) ([3]; 4 mg, AUC0-24h, 4 mg (QD), repeat dose, mean, n=3) was 167 ng·h/mL, the AUC(0-t) ([3]; 4 mg, AUClast, 4 mg (QD), single dose, mean, n=3, AUClast = AUC0-72h) was 112 ng·h/mL and the Cmax ([3]; 4 mg, 4 mg (QD), repeat dose, mean, n=3) was 22.5 ng/mL. The Cmax ([3]; 4 mg, 4 mg (QD), single dose, mean, n=3) was 17.2 ng/mL, the half-life ([3]; 4 mg, t1/2, 4 mg (QD), single dose, mean, n=3) was 8.3 h and the AUC(0-t) ([3]; 8 mg, AUC0-24h, 8 mg (QD), repeat dose, mean, n=2) was 159 ng·h/mL. For the same molecule, the AUC(0-t) ([3]; 8 mg, AUClast, 8 mg (QD), single dose, mean, n=3, AUClast = AUC0-72h) was 133 ng·h/mL, the Cmax ([3]; 8 mg, 8 mg (QD), repeat dose, mean, n=2) was 46.3 ng/mL and the Cmax ([3]; 8 mg, 8 mg (QD), single dose, mean, n=3) was 41.1 ng/mL. It also gave a half-life ([3]; 8 mg, t1/2, 8 mg (QD), single dose, mean, n=3) of 23.7 h, an AUC(0-t) ([3]; 16 mg, AUC0-24h, 16 mg (QD), repeat dose, mean, n=2) of 621 ng·h/mL and an AUC(0-t) ([3]; 16 mg, AUClast, 16 mg (QD), single dose, n=1, AUClast = AUC0-72h) of 883 ng·h/mL. It also gave a Cmax ([3]; 16 mg, 16 mg (QD), repeat dose, mean, n=3) of 100 ng/mL, a Cmax ([3]; 16 mg, 16 mg (QD), single dose, n=1) of 113 ng/mL and a half-life ([3]; 16 mg, t1/2, 16 mg (QD), single dose, n=1) of 13.7 h. It also gave an AUC(0-t) ([3]; 32 mg, AUC0-24h, 32 mg (QD), repeat dose, mean, n=2) of 1740 ng·h/mL, an AUC(0-t) ([3]; 32 mg, AUClast, 32 mg (QD), single dose, mean, n=4, AUClast = AUC0-72h) of 859 ng·h/mL and a Cmax ([3]; 32 mg, 32 mg (QD), repeat dose, mean, n=3) of 345 ng/mL. The Cmax ([3]; 32 mg, 32 mg (QD), single dose, mean, n=4) was 165 ng/mL, the half-life ([3]; 32 mg, t1/2, 32 mg (QD), single dose, mean, n=4) was 12.2 h and the half-life ([3]; 48 mg) was 10.2 h. For the same molecule, the AUC(0-t) ([3]; 48 mg, AUC0-24h, 48 mg (BID) = MTD, repeat dose (steady state), mean, n=5, calculated based on data from 0 to 12 hours (AUC0-12h)) was 1550 ng·h/mL, the AUC(0-t) ([3]; 48 mg, AUClast, 48 mg (BID) = MTD, single dose, mean, n=4, AUClast = AUC0-72h) was 1270 ng·h/mL and the Cmax ([3]; 48 mg, 48 mg (BID) = MTD, repeat dose (steady state), mean, n=5) was 175 ng/mL. The Cmax ([3]; 48 mg, 48 mg (BID) = MTD, single dose, mean, n=5) was 172 ng/mL, the AUC(0-t) ([3]; 56 mg, AUC0-24h, 56 mg (BID), repeat dose, mean, n=2, calculated based on data from 0 to 12 hours (AUC0-12h)) was 5940 ng·h/mL and the AUC(0-t) ([3]; 56 mg, AUC0-24h, 56 mg (QD), repeat dose, mean, n=3) was 748 ng·h/mL. The AUC(0-t) ([3]; 56 mg, AUClast, 56 mg (BID), single dose, mean, n=5, AUClast = AUC0-72h) was 3030 ng·h/mL, the AUC(0-t) ([3]; 56 mg, AUClast, 56 mg (QD), single dose, mean, n=3, AUClast = AUC0-72h) was 969 ng·h/mL and the Cmax ([3]; 56 mg, 56 mg (BID), repeat dose, mean, n=3) was 331 ng/mL. It also gave a Cmax ([3]; 56 mg, 56 mg (BID), single dose, mean, n=5) of 428 ng/mL, a Cmax ([3]; 56 mg, 56 mg (QD), repeat dose, mean, n=3) of 184 ng/mL and a Cmax ([3]; 56 mg, 56 mg (QD), single dose, mean, n=3) of 163 ng/mL. The half-life ([3]; 56 mg, t1/2, 56 mg (BID), single dose, mean, n=5) was 16.3 h, the half-life ([3]; 56 mg, t1/2, 56 mg (QD), single dose, mean, n=3) was 14.5 h and the AUC(0-t) ([3]; 72 mg, AUC0-24h, 72 mg (BID), repeat dose, n=1, calculated based on data from 0 to 12 hours (AUC0-12h)) was 5580 ng·h/mL. It also gave an AUC(0-t) ([3]; 72 mg, AUClast, 72 mg (BID), single dose, mean, n=3, AUClast = AUC0-72h) of 2480 ng·h/mL, a Cmax ([3]; 72 mg, 72 mg (BID), repeat dose, n=1) of 631 ng/mL and a Cmax ([3]; 72 mg, 72 mg (BID), single dose, mean, n=3) of 265 ng/mL. For the same molecule, the half-life ([3]; 72 mg, t1/2, 72 mg (BID), single dose, mean, n=3) was 18.3 h, the AUC(0-t) ([3]; 96 mg, AUC0-24h, 96 mg (QD), repeat dose, mean, n=3) was 691 ng·h/mL and the AUC(0-t) ([3]; 96 mg, AUClast, 96 mg (QD), single dose, mean, n=4, AUClast = AUC0-72h) was 1650 ng·h/mL. The Cmax ([3]; 96 mg, 96 mg (QD), repeat dose, mean, n=3) was 103 ng/mL, the Cmax ([3]; 96 mg, 96 mg (QD), single dose, mean, n=4) was 206 ng/mL and the half-life ([3]; 96 mg, t1/2, 96 mg (QD), single dose, mean, n=3) was 23.2 h. For the same molecule, the “Dose range with dose proportionality of AUC” value ([3]; oral) was 2 to 56 mg, the “Treatment-related dry skin, number of patients” value ([4]; 2 mg QD (n=3), grade 1-2) was 1 and the “Treatment-related fatigue, number of patients” value (from here on “Treatment-related fatigue”) ([4]; 2 mg QD (n=3), grade 1-2) was 2. For the same molecule, the “Treatment-related nausea, number of patients” value (“Treatment-related nausea” for short) ([4]; 2 mg QD (n=3), grade 1-2) was 1, the “Treatment-related nausea” value ([4]; 4 mg QD (n=3), grade 1-2) was 1 and the “Treatment-related rash, number of patients” value ([4]; 4 mg QD (n=3), grade 1-2) was 1. For the same molecule, the “Treatment-related fatigue” value ([4]; 8 mg QD (n=3), grade 1-2) was 1, the “Treatment-related rash, number of patients” value ([4]; 8 mg QD (n=3), grade 1-2) was 1 and the “Treatment-related stomatitis, number of patients” value ([4]; 8 mg QD (n=3), grade 1-2) was 1. For the same molecule, the “Treatment-related anemia, number of patients” value ([4]; 8 mg QD (n=3), grade 3-4) was 1, the “Treatment-related decreased appetite, number of patients” value ([4]; 16 mg QD (n=3), grade 1-2) was 1 and the “Treatment-related fatigue” value ([4]; 16 mg QD (n=3), grade 1-2) was 1. The “Treatment-related nausea” value ([4]; 16 mg QD (n=3), grade 1-2) was 2, the “Treatment-related decreased appetite, number of patients” value ([4]; 32 mg QD (n=4), grade 1-2) was 2 and the “Treatment-related fatigue” value ([4]; 32 mg QD (n=4), grade 1-2) was 1. For the same molecule, the “Treatment-related nausea” value ([4]; 32 mg QD (n=4), grade 1-2) was 1 and the “Patients with DLT (grade 3 LFT/transaminase elevation)” value ([4]; 48 mg BID) was “one of seven”.
